Measurements published in ChEMBL document CHEMBL1152399, “Synthesis and fungicidal activity of 3,5-dichloropyrazin-2(1H)-one derivatives” (2009).
Converted amounts (≈) assume the structure as drawn.

Assays:
Assay type in all cases: functional
[1] = system: Candida albicans; test: Antifungal activity against Candida albicans CAI4
In short: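 C. albicans CAI4 overnight YPD culture diluted in PBS (~2 × 10⁶ cells/mL) and exposed to a range of compound concentrations in 2% DMSO for 5 h at 37 °C, then CFU counted. Survival is the CFU ratio against the 2% DMSO control. MFC is the lowest concentration giving <0.1% survival.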

[2] = system: Candida albicans; test: Induction of reactive oxygen species production in Candida albicans assessed as corrected fluorescence value at 100 ug/mL after 3 hrs by fluorescence assay
In short: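 C. albicans grown overnight in YPD at 37 °C and resuspended in PBS. Cells mixed with a 100 µg/mL compound solution in 10% DMSO (DMSO alone as control) and held 1 h at 37 °C. 2',7'-dichlorofluorescin diacetate then added; fluorescence read after 3 h (ex 485/em 525 nm). A compound-plus-probe blank without cells was subtracted to give the corrected value.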

[3] = system: Candida albicans; test: Antifungal activity against Candida albicans assessed as fungus survival rate at 5 ug/mL in absence of ascorbic acid
In short: (§1)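 Overnight C. albicans YPD culture diluted in PBS (~2 × 10⁶ cells/mL) and treated with compound in 2% DMSO, with or without 80 mM ascorbic acid, for 5 h at 37 °C. CFU counted, and percentage survival taken against the 2% DMSO control.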

[4] = system: Candida albicans; test: Antifungal activity against Candida albicans assessed as fungus survival rate at 5 ug/mL in presence of ascorbic acid; in short: as §1
[5] = system: Saccharomyces cerevisiae; test: Antifungal activity against wild type Saccharomyces cerevisiae BY4741 after 48 hrs by microtiter plate method; details: BY4741, 48 h
In short: (§2)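 Yeast deletion mutants grown in YPD in microtiter wells for 48 h at 30 °C. For the retest, 5 µL fivefold serial dilutions of stationary-phase cultures were spotted on YPD with or without compound, and growth was compared with BY4741 after 48 h at 30 °C.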

[6] = system: Saccharomyces cerevisiae; test: Antifungal activity against CUP5 gene knockout Saccharomyces cerevisiae mutant after 48 hrs by microtiter plate method; in short: as §2
[7] = system: Saccharomyces cerevisiae; test: Antifungal activity against VPH2 gene knockout Saccharomyces cerevisiae mutant after 48 hrs by microtiter plate method; in short: as §2
[8] = system: Saccharomyces cerevisiae; test: Antifungal activity against VMA7 gene knockout Saccharomyces cerevisiae mutant after 48 hrs by microtiter plate method; in short: as §2
[9] = system: Saccharomyces cerevisiae; test: Antifungal activity against ADA2 gene knockout Saccharomyces cerevisiae mutant after 48 hrs by microtiter plate method; in short: as §2
[10] = system: Saccharomyces cerevisiae; test: Antifungal activity against HTL1 gene knockout Saccharomyces cerevisiae mutant after 48 hrs by microtiter plate method; in short: as §2
[11] = system: Saccharomyces cerevisiae; test: Antifungal activity against SPT7 gene knockout Saccharomyces cerevisiae mutant after 48 hrs by microtiter plate method; in short: as §2
[12] = system: Saccharomyces cerevisiae; test: Antifungal activity against GET2 gene knockout Saccharomyces cerevisiae mutant after 48 hrs by microtiter plate method; in short: as §2
[13] = system: Saccharomyces cerevisiae; test: Antifungal activity against YKL118W gene knockout Saccharomyces cerevisiae mutant after 48 hrs by microtiter plate method; in short: as §2
[14] = system: Saccharomyces cerevisiae; test: Antifungal activity against REG1 gene knockout Saccharomyces cerevisiae mutant after 48 hrs by microtiter plate method; in short: as §2
[15] = system: Saccharomyces cerevisiae; test: Antifungal activity against AMD1 gene knockout Saccharomyces cerevisiae mutant after 48 hrs by microtiter plate method; in short: as §2
[16] = system: Saccharomyces cerevisiae; test: Ratio of MIC for wild type Saccharomyces cerevisiae BY4741 to MIC for VPS15 gene knockout Saccharomyces cerevisiae mutant
[17] = system: Saccharomyces cerevisiae; test: Ratio of MIC for wild type Saccharomyces cerevisiae BY4741 to MIC for CUP5 gene knockout Saccharomyces cerevisiae mutant
[18] = system: Saccharomyces cerevisiae; test: Ratio of MIC for wild type Saccharomyces cerevisiae BY4741 to MIC for VPH2 gene knockout Saccharomyces cerevisiae mutant
[19] = system: Saccharomyces cerevisiae; test: Ratio of MIC for wild type Saccharomyces cerevisiae BY4741 to MIC for VMA7 gene knockout Saccharomyces cerevisiae mutant
[20] = system: Saccharomyces cerevisiae; test: Ratio of MIC for wild type Saccharomyces cerevisiae BY4741 to MIC for ADA2 gene knockout Saccharomyces cerevisiae mutant
[21] = system: Saccharomyces cerevisiae; test: Ratio of MIC for wild type Saccharomyces cerevisiae BY4741 to MIC for HTL1 gene knockout Saccharomyces cerevisiae mutant
[22] = system: Saccharomyces cerevisiae; test: Ratio of MIC for wild type Saccharomyces cerevisiae BY4741 to MIC for SPT7 gene knockout Saccharomyces cerevisiae mutant
[23] = system: Saccharomyces cerevisiae; test: Ratio of MIC for wild type Saccharomyces cerevisiae BY4741 to MIC for GET2 gene knockout Saccharomyces cerevisiae mutant
[24] = system: Saccharomyces cerevisiae; test: Ratio of MIC for wild type Saccharomyces cerevisiae BY4741 to MIC for YKL118W gene knockout Saccharomyces cerevisiae mutant
[25] = system: Saccharomyces cerevisiae; test: Ratio of MIC for wild type Saccharomyces cerevisiae BY4741 to MIC for REG1 gene knockout Saccharomyces cerevisiae mutant
[26] = system: Saccharomyces cerevisiae; test: Ratio of MIC for wild type Saccharomyces cerevisiae BY4741 to MIC for AMD1 gene knockout Saccharomyces cerevisiae mutant
[27] = system: Saccharomyces cerevisiae; test: Antifungal activity against 3,5-dichloro-6-(chloromethyl)-1-phenylpyrazin-2(1H)-one-resistant Saccharomyces cerevisiae mutant after 48 hrs by microtiter plate method
[28] = system: Saccharomyces cerevisiae; test: Antifungal activity against VPS15 gene knockout Saccharomyces cerevisiae mutant after 48 hrs by microtiter plate method; in short: as §2
[29] = system: Saccharomyces cerevisiae; test: Ratio of MIC for 3,5-dichloro-6-(chloromethyl)-1-phenylpyrazin-2(1H)-one-resistant Saccharomyces cerevisiae mutant to MIC for wild type Saccharomyces cerevisiae BY4741

In the case of `COc1ccc(-c2c(Cl)nc(Cl)c(=O)n2-c2ccccc2)cc1`, the MFC [1] is reported as over 100 µg/mL.
`O=c1c(Cl)nc(Cl)cn1C1CCCCC1` gave an MFC [1] of over 100 µg/mL and an Activity [2] of over 500.
In the case of `O=c1c(Cl)nc(Cl)cn1CC1CCCCC1`, the MFC [1] is reported as 100 µg/mL (≈ 383 µM).
For `COc1nc(Cl)c(CCl)n(-c2ccccc2)c1=O`, the MFC [1] was over 100 µg/mL and the Activity [2] was over 500.
In the case of `O=c1c(Cl)nc(Cl)cn1Cc1ccccc1`, the MFC [1] is reported as 50 µg/mL (≈ 196 µM).
In the case of `COC(=O)c1ccc(-c2c(Cl)nc(Cl)c(=O)n2-c2ccccc2)cc1`, the MFC [1] is reported as over 100 µg/mL.
In the case of `COc1ccccc1Cn1c(Cc2ccccc2)c(Cl)nc(Cl)c1=O`, the MFC [1] is reported as over 100 µg/mL.
`COCCn1c(-c2ccccc2)c(Cl)nc(Cl)c1=O` showed an MFC [1] of over 100 µg/mL and an Activity [2] of over 500.
`COc1cccc(-c2c(Cl)nc(Cl)c(=O)n2C)c1` gave an MFC [1] of over 100 µg/mL and an Activity [2] of over 500.
With `O=c1c(Cl)nc(Cl)cn1-c1ccccc1` the MFC [1] was 10 µg/mL (≈ 41.5 µM).
For `O=c1c(Cl)nc(Cl)c(CCl)n1-c1ccccc1`, the MFC [1] was 5 µg/mL (≈ 17.3 µM), the Activity [3] was 0.009% and the Activity [4] was 64%. It also gave an MIC [5] of 2.5 µg/mL (≈ 8.63 µM), an MIC [6] of 0.5 µg/mL (≈ 1.73 µM) and an MIC [7] of 0.5 µg/mL (≈ 1.73 µM). It also gave an MIC [8] of 0.5 µg/mL (≈ 1.73 µM), an MIC [9] of 0.5 µg/mL (≈ 1.73 µM) and an MIC [10] of 0.5 µg/mL (≈ 1.73 µM). For the same compound, the MIC [11] was 0.5 µg/mL (≈ 1.73 µM), the MIC [12] was 0.5 µg/mL (≈ 1.73 µM) and the MIC [13] was 0.5 µg/mL (≈ 1.73 µM). For the same compound, the MIC [14] was 0.5 µg/mL (≈ 1.73 µM), the MIC [15] was 0.5 µg/mL (≈ 1.73 µM) and the Ratio [16] was 5. For the same compound, the Ratio [17] was 5, the Ratio [18] was 5 and the Ratio [19] was 5. For the same compound, the Ratio [20] was 5, the Ratio [21] was 5 and the Ratio [22] was 5. The Ratio [23] was 5, the Ratio [24] was 5 and the Ratio [25] was 5. It also gave a Ratio [26] of 5, an MIC [27] of 12.5 µg/mL (≈ 43.2 µM) and an MIC [28] of 0.5 µg/mL (≈ 1.73 µM). It also gave a Ratio [29] of 5.
In the case of `COc1ccc(-n2cc(Cl)nc(Cl)c2=O)cc1`, the MFC [1] is reported as 10 µg/mL (≈ 36.9 µM).
`Cc1ccccc1-c1c(Cl)nc(Cl)c(=O)n1-c1ccccc1` gave an MFC [1] of over 100 µg/mL and an Activity [2] of over 500.
`O=c1c(-c2ccccc2)nc(Cl)c(CCl)n1-c1ccccc1` was tested, and the MFC [1] was over 100 µg/mL and the Activity [2] was over 500.
For `COc1ccc(Cn2cc(Cl)nc(Cl)c2=O)cc1`, the MFC [1] was 50 µg/mL (≈ 175 µM).
Compound `COc1ccccc1-c1c(Cl)nc(Cl)c(=O)n1-c1ccccc1` has an MFC [1] of over 100 µg/mL and an Activity [2] of under 100.
`Cc1c(Cl)nc(Cl)c(=O)n1-c1ccccc1` gave an MFC [1] of over 100 µg/mL.
`COc1ccc(Cn2c(C)c(Cl)nc(Cl)c2=O)cc1` showed an MFC [1] of over 100 µg/mL.
`O=c1c(Cl)nc(Cl)c(CBr)n1-c1ccccc1` gave an MFC [1] of 5 µg/mL (≈ 15 µM).
With `O=c1c(Cl)nc(Cl)cn1CCc1ccccc1` the MFC [1] was 50 µg/mL (≈ 186 µM).
`Cc1c(Cl)nc(Cl)c(=O)n1Cc1ccccc1` gave an MFC [1] of over 100 µg/mL and an Activity [2] of over 500.
In the case of `COc1ccc(Cn2c(-c3ccc(OC)cc3)c(Cl)nc(Cl)c2=O)cc1`, the MFC [1] is reported as over 100 µg/mL and the Activity [2] is reported as over 500.
